In article PMC7217734 (Journal of biomolecular structure & dynamics, 2019):
Residues, ends and D or L forms follow the SMILES beside them.

Tests used:
[1] = target: T1, peptide 91a (coil 1A of vimentin) (Homo sapiens, UniProt P08670, A91E/F96L/I92R/N93L/Q126R/Q127R/T94A/V121L); experiment: Isothermal titration calorimetry; type: binding; conditions: NANO ITC; 374a 0.540mM in syringe, 91a 0.095mM in cell
T1 sequence (P08670 with tags, fused parts or gaps V121L/Q126R/Q127R limits assumed): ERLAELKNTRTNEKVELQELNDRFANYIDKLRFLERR
In short: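 The peptides were dissolved in 10 mM Tris pH 8.0. In a low-volume nano calorimeter, the syringe peptide was titrated into the cell peptide in 20 injections of 2.5 µl. Raw heat rate was recorded in µJ/s, and each injection peak was integrated to µJ. The isotherm gave the dissociation constant and stoichiometry n.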

Dynamic light scattering = type: physicochemical; conditions: 25°C, 1 mg/ml; 50mM NaCl, 10mM Tris-HCl (pH 7.5); individual peptide

## CC[C@H](C)[C@H](NC(=O)[C@H](CCC(=O)O)NC(=O)[C@@H](NC(=O)[C@H](CC(=O)O)NC(=O)[C@H](CC(C)C)NC(=O)[C@H](C)NC(=O)[C@H](CCSC)NC(=O)[C@H](CCCCN)NC(=O)[C@@H](NC(=O)[C@H](CC(N)=O)NC(=O)[C@H](CC(C)C)NC(=O)[C@H](CC(C)C)NC(=O)[C@H](CC(=O)O)NC(=O)[C@H](CCC(N)=O)NC(=O)[C@H](Cc1ccc(O)cc1)NC(=O)[C@H](CCC(=O)O)NC(=O)[C@H](CCCNC(=N)N)NC(=O)[C@H](CCC(=O)O)NC(=O)[C@H](CC(C)C)NC(=O)[C@H](CCCNC(=N)N)NC(=O)[C@H](C)NC(=O)[C@H](CC(C)C)NC(=O)[C@H](CCC(=O)O)NC(=O)[C@@H](N)CCC(=O)O)C(C)C)[C@@H](C)CC)C(=O)N[C@@H](C)C(=O)N[C@H](C(=O)N[C@@H](Cc1ccc(O)cc1)C(=O)N[C@@H](CCCNC(=N)N)C(=O)N[C@@H](CCCCN)C(=O)N[C@@H](CC(C)C)C(=O)N[C@@H](CC(C)C)C(=O)N[C@@H](CCC(=O)O)C(=O)N[C@@H](C)C(=O)N[C@@H](CC(C)C)C(=O)N[C@@H](CCC(=O)O)C(=O)N[C@@H](CO)C(=O)N[C@@H](CCCNC(=N)N)C(=O)O)[C@@H](C)O [peptide 374a] (H-EELARLEREYQDLLNVKMALDIEIATYRKLLEALESR-OH; N-terminus and C-terminus assumed)
[1]
  stoichiometric ratio n: ~1
  thermodynamic character of interaction, in words: enthalpy-driven interaction
Dynamic light scattering
  aggregation by DLS, in words: aggregation is occurring
